Test results published in ChEMBL document CHEMBL1140549, “Rational design of N-alkyl derivatives of 2-amino-2-deoxy-d-glucitol-6P as antifungal agents” (Bioorg Med Chem Lett, 2007).
In brackets after ≈: the same amount, converted by molar mass. Activity calls are given as the source filed them. The calls are words filed in the database; no cut-off is given here.

Legend:
[1] = system: Candida albicans; test: Drug uptake in Candida albicans assessed as uptake rate per mg dry weight; type: ADME, organism-based; conditions: in vivo
[2] = Inhibition of Candida albicans glucosamine-6P synthase by Elson-Morgan method
Summary of the method: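 Enzyme was Candida albicans GlcN-6P synthase purified to near homogeneity. Reactions ran in 25 mM phosphate buffer, pH 6.9, with 1 mM EDTA and 1 mM DTT, D-Fru-6P (0.5–7.5 mM) and L-glutamine (0.625–10 mM), plus inhibitor. Product was measured by a modified Elson–Morgan method. IC50 and Ki are means of three experiments, with SD.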

[3] = target: Glucose-6-phosphate isomerase (Saccharomyces cerevisiae S288c) (UniProt P12709); test: Inhibition of yeast phosphoglucose isomerase upto 20 mM
[4] = system: Candida albicans; test: Antifungal activity against Candida albicans by serial dilution microplate method; type: functional
[5] = system: Nakaseomyces glabratus; test: Antifungal activity against Candida glabrata by serial dilution microplate method; type: functional
[6] = system: Candida tropicalis; test: Antifungal activity against Candida tropicalis by serial dilution microplate method; type: functional
[7] = system: Saccharomyces cerevisiae; test: Antimicrobial activity against Saccharomyces cerevisiae AD by serial dilution microplate method; type: functional
Summary of the method: (§1)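 Saccharomyces cerevisiae AD lacks the seven genes for the main drug-exporting membrane proteins. ADCDR1 is AD transformed with a plasmid carrying the gene for Candida albicans Cdr1p drug exporter. MIC was read by serial dilution in microplates.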

[8] = system: Saccharomyces cerevisiae; test: Antimicrobial activity against Saccharomyces cerevisiae ADCDR1 by serial dilution microplate method; type: functional; summary of the method: as §1

Glucose-6-phosphate isomerase (Saccharomyces cerevisiae S288c), sequence (P12709 whole entry): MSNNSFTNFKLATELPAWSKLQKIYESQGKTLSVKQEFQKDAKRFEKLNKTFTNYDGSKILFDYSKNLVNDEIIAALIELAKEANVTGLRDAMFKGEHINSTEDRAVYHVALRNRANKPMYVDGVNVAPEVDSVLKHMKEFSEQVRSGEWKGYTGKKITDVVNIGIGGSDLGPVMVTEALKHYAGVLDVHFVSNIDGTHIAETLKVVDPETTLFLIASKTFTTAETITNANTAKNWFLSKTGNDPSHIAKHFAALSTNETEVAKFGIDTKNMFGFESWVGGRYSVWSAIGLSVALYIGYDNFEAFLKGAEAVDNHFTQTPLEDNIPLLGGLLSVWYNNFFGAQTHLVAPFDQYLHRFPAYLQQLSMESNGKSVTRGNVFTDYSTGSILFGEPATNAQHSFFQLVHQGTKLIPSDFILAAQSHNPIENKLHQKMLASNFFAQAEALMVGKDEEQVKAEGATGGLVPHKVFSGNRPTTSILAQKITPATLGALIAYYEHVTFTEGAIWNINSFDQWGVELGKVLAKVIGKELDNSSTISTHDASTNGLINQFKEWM

Row | Compound | Drug uptake [1] [nmol/mg/min] | IC50 [2] [µM] | Ki [2] [µM] | Activity [3] | MIC [4] [mg/L] | MIC [5] [mg/L] | MIC [6] [mg/L] | MIC [7] [mg/L] | MIC [8] [mg/L]
1 | CCCCN(CCCC)[C@@H](CO)[C@@H](O)[C@H](O)[C@H](O)COP(=O)(O)O | 5 | 82 | 12 | inactive | 312 (≈ 836 µM) | 1250 (≈ 3350 µM) | 2500 (≈ 6700 µM) | 1250 (≈ 3350 µM) | 1250 (≈ 3350 µM)
2 | CCCCN[C@@H](CO)[C@@H](O)[C@H](O)[C@H](O)COP(=O)(O)O | 3.4 | 115 | 20 | inactive | 625 (≈ 1970 µM) | 1250 (≈ 3940 µM) | 1250 (≈ 3940 µM) | 1250 (≈ 3940 µM) | 1250 (≈ 3940 µM)
3 | CCN[C@@H](CO)[C@@H](O)[C@H](O)[C@H](O)COP(=O)(O)O | 2.9 | 180 | 26 | inactive | 1250 (≈ 4320 µM) | 2500 (≈ 8640 µM) | 2500 (≈ 8640 µM) | 2500 (≈ 8640 µM) | 2500 (≈ 8640 µM)
4 | OC(Cn1cncn1)(Cn1cncn1)c1ccc(F)cc1F [FLUCONAZOLE] | – | – | – | – | 8 (≈ 26.1 µM) | 16 (≈ 52.2 µM) | 16 (≈ 52.2 µM) | 4 (≈ 13.1 µM) | 32 (≈ 104 µM)
5 | CCCN(CCC)[C@@H](CO)[C@@H](O)[C@H](O)[C@H](O)COP(=O)(O)O | 4.7 | 52 | 10 | inactive | 160 (≈ 463 µM) | 625 (≈ 1810 µM) | 625 (≈ 1810 µM) | 80 (≈ 232 µM) | 160 (≈ 463 µM)
6 | CCCCCCN[C@@H](CO)[C@@H](O)[C@H](O)[C@H](O)COP(=O)(O)O | 4.8 | 290 | 49 | inactive | 625 (≈ 1810 µM) | 625 (≈ 1810 µM) | 310 (≈ 898 µM) | 310 (≈ 898 µM) | 310 (≈ 898 µM)
7 | CCN(CC)[C@@H](CO)[C@@H](O)[C@H](O)[C@H](O)COP(=O)(O)O | 3.9 | 40 | 8 | inactive | 310 (≈ 977 µM) | 625 (≈ 1970 µM) | 625 (≈ 1970 µM) | 310 (≈ 977 µM) | 310 (≈ 977 µM)
8 | N[C@@H](CO)[C@@H](O)[C@H](O)[C@H](O)COP(=O)(O)O | 1.1 | 230 | 35 | inactive | 5000 (≈ 19100 µM) | 10000 (≈ 38300 µM) | 10000 (≈ 38300 µM) | 5000 (≈ 19100 µM) | 5000 (≈ 19100 µM)
